Measured values: ChEMBL document CHEMBL3396947, “Synthesis and biological evaluation of phosphoramidate prodrugs of two analogues of 2-deoxy-d-ribose-1-phosphate directed to the discovery of two carbasugars as new potential anti-HIV leads” (Bioorg Med Chem, 2015)
The source made the active and inactive calls. No cut-off for these calls is given here.

What was measured:
[1] = test system: Human immunodeficiency virus 1; experiment: Antiviral activity against HIV1 3B infected in human CEM cells assessed as reduction of virus-induced cytopathogenicity after 4 to 5 days by trypan blue dye exclusion method; assay type: functional, organism-based; conditions: Human immunodeficiency virus 1, 3B, CCRF-CEM
CCRF-CEM = experiment: (§1) Cytotoxicity against human CEM cells after 72 hrs by coulter counter analysis; assay type: cell-based; conditions: 72 h; for CC50: human, ccrf-cem; for IC50: Homo sapiens, CCRF-CEM
Summary of the method: (§2)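 Tumour cells, (5–7.5) × 10⁴ per well, were grown with graded compound amounts at 37 °C in humidified CO₂. Growth time was 48 h for L1210, 72 h for CEM and 96 h for HeLa. Cells were then counted with a Coulter counter. IC50 was the concentration reducing cell proliferation by 50%.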

[2] = test system: Human immunodeficiency virus 2; experiment: Antiviral activity against HIV2 ROD infected in human CEM cells assessed as reduction of virus-induced cytopathogenicity after 4 to 5 days by trypan blue dye exclusion method; assay type: functional, organism-based; conditions: Human immunodeficiency virus 2, ISOLATE ROD, CCRF-CEM
[3] = Prodrug activation assessed as carboxypeptidase Y (unknown origin)-mediated drug metabolism after 13 hrs by 31P-NMR analysis; assay type: ADME, Homo sapiens
Summary of the method: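 The substrate was dissolved in acetone-d6 and mixed with Trizma buffer (pH 7.6) for the carboxypeptidase Y incubation.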

[4] = test system: Human immunodeficiency virus 2; experiment: Antiviral activity against HIV2 ROD infected in human TK-deficient CEM cells assessed as reduction of virus-induced cytopathogenicity after 4 to 5 days by trypan blue dye exclusion method; assay type: functional, organism-based; conditions: Human immunodeficiency virus 2, ISOLATE ROD, CCRF-CEM
[5] = test system: Human immunodeficiency virus 1; experiment: Antiviral activity against HIV1 NL4.3 infected in human MT4 cells assessed as reduction of virus-induced cytopathogenicity after 4 to 5 days by trypan blue dye exclusion method; assay type: functional, organism-based; conditions: Human immunodeficiency virus 1, NL4.3, MT4
Summary of the method: (§3)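 MT-4 cells (~3 × 10⁵ cells/mL) were infected with 100 CCID50/mL of HIV and cultured with compound dilutions for 4–5 days at 37 °C in humidified CO₂. Viable cells were counted by trypan blue dye exclusion. EC50 was the concentration giving 50% inhibition of the HIV-induced cytopathic effect.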

HeLa = experiment: Cytotoxicity against human HeLa cells after 96 hrs by coulter counter analysis; assay type: cell-based; summary of the method: as §2
L1210 = experiment: Cytotoxicity against mouse L1210 cells after 48 hrs by coulter counter analysis; assay type: cell-based; conditions: L1210, 48 h; summary of the method: as §2
[6] = test system: Human immunodeficiency virus 2; experiment: Antiviral activity against HIV2 ROD infected in human MT4 cells assessed as reduction of virus-induced cytopathogenicity after 4 to 5 days by trypan blue dye exclusion method; assay type: functional, organism-based; conditions: Human immunodeficiency virus 2, ISOLATE ROD; summary of the method: as §3
MT4 = experiment: Cytotoxicity against human MT4 cells after 4 to 5 days by trypan blue dye exclusion method; assay type: cell-based
[7] = as §1; assay type: cell-based, CCRF-CEM; conditions: human, CEM cells (CCRF-CEM); summary of the method: as §2
[8] = biological target: Human immunodeficiency virus type 1 reverse transcriptase (Human immunodeficiency virus 1) (UniProt Q72547); experiment: Activity at HIV reverse transcriptase
[9] = test system: Mammalian orthoreovirus 1; experiment: Antiviral activity against Reovirus-1 infected in African green monkey Vero cells at 100 uM; assay type: functional, cell-based
Human alphaherpesvirus 1 = experiment: Antiviral activity against HSV1 infected in HEL cells at 100 uM; assay type: functional, organism-based
Coxsackievirus = experiment: Antiviral activity against Coxsackievirus B4 infected in human HeLa cells at 100 uM; assay type: functional, organism-based
Human orthopneumovirus = experiment: Antiviral activity against Respiratory syncytial virus infected in human HeLa cells at 100 uM; assay type: functional, organism-based
Sindbis virus = experiment: Antiviral activity against Sindbis virus infected in African green monkey Vero cells at 100 uM; assay type: functional, organism-based
Punta Toro virus = experiment: Antiviral activity against Punta Toro virus infected in African green monkey Vero cells at 100 uM; assay type: functional, organism-based
Influenza A virus [10] = experiment: Antiviral activity against Influenza A virus H1N1 infected in MDCK cells at 100 uM; assay type: functional, organism-based
Human alphaherpesvirus 2 = experiment: Antiviral activity against HSV2 infected in HEL cells at 100 uM; assay type: functional, organism-based
Influenza A virus [11] = experiment: Antiviral activity against Influenza A virus H3N2 infected in MDCK cells at 100 uM; assay type: functional, organism-based
Felid alphaherpesvirus 1 = experiment: Antiviral activity against Feline herpesvirus infected in CRFK cells at 100 uM; assay type: functional, organism-based
[12] = test system: Vesicular stomatitis virus; experiment: Antiviral activity against Vesicular stomatitis virus infected in human HeLa cells at 100 uM; assay type: functional, organism-based
Vaccinia virus = experiment: Antiviral activity against Vaccinia virus infected in HEL cells at 100 uM; assay type: functional, organism-based; conditions: Orthopoxvirus vaccinia
Feline coronavirus = experiment: Antiviral activity against Feline coronavirus infected in CRFK cells at 100 uM; assay type: functional, organism-based
Human respirovirus 3 = experiment: Antiviral activity against Parainfluenza virus 3 infected in African green monkey Vero cells at 100 uM; assay type: functional, organism-based

OC[C@H]1CC(O)C[C@@H]1O (some centres not stated)
EC50 [1]: > 250 µM | CC50 (CCRF-CEM): > 250 µM | EC50 [2]: > 250 µM

C[C@H](NP(=O)(Oc1cccc2ccccc12)OC1C[C@H](CO)[C@@H](O)C1)C(=O)OC1CCCCC1 (mixture of isomers)
Stability [3]: Stable | EC50 [4]: 50 µM | EC50 [1]: > 50 µM | CC50 (CCRF-CEM): > 250 µM | EC50 [2]: > 50 µM

COC(=O)[C@H](C)NP(=O)(Oc1ccccc1)OC1C[C@H](CO)[C@@H](O)C1 (mixture of isomers)
EC50 [4]: 250 µM | EC50 [1]: > 250 µM | CC50 (CCRF-CEM): > 250 µM | EC50 [2]: > 250 µM

CCCCCOC(=O)[C@H](C)NP(=O)(Oc1ccccc1)O[C@@H]1CC[C@H](O)[C@H]1CO (some centres not stated)
EC50 [5]: > 250 µM | IC50 (HeLa): 166 µM | IC50 (L1210): 116 µM | EC50 [6]: 145 µM | IC50 (CCRF-CEM): 106 µM | CC50 (MT4): > 250 µM

O=C(OCc1ccccc1)OC[C@H]1CC(O)C[C@@H]1OC(=O)OCc1ccccc1 (some centres not stated)
EC50 [1]: > 50 µM | CC50 at 72 h [7]: 110 µM | EC50 [2]: > 50 µM

C[C@H](NP(=O)(Oc1ccccc1)OC1C[C@H](CO)[C@@H](O)C1)C(=O)OC(C)(C)C (mixture of isomers)
EC50 [4]: 250 µM | EC50 [1]: > 250 µM | CC50 (CCRF-CEM): > 250 µM | EC50 [2]: > 250 µM

O=C(OCc1ccccc1)OC[C@H]1[C@H](O)CC[C@@H]1OC(=O)OCc1ccccc1
Activity [8]: inactive | EC50 [1]: 2.1 µM | CC50 at 72 h [7]: 94 µM | EC50 [2]: 5.4 µM

C[C@H](NP(=O)(Oc1cccc2ccccc12)O[C@@H]1CC[C@H](O)[C@H]1CO)C(=O)OCC(C)(C)C (some centres not stated)
EC50 [5]: > 50 µM | IC50 (HeLa): 94 µM | IC50 (L1210): 70 µM | EC50 [6]: > 50 µM | IC50 (CCRF-CEM): 64 µM | CC50 (MT4): 112 µM

OC[C@H]1[C@H](O)CC[C@@H]1O
EC50 [5]: 6.7 µM | Activity [9]: inactive | Activity (Human alphaherpesvirus 1): inactive | Activity (Coxsackievirus): inactive | Activity (Human orthopneumovirus): inactive | Activity (Sindbis virus): inactive | Activity (Punta Toro virus): inactive | Activity (Influenza A virus [10]): inactive | Activity (Human alphaherpesvirus 2): inactive | Activity (Influenza A virus [11]): inactive | Activity (Felid alphaherpesvirus 1): inactive | IC50 (HeLa): 175 µM | Activity [8]: inactive | EC50 [1]: 3.8 µM | Activity [12]: inactive | Activity (Vaccinia virus): inactive | Activity (Feline coronavirus): inactive | IC50 (L1210): 55 µM | Activity (Human respirovirus 3): inactive | EC50 [6]: 7.5 µM | IC50 (CCRF-CEM): ≥ 250 µM | CC50 (CCRF-CEM): > 250 µM | EC50 [2]: 12 µM | CC50 (MT4): 90 µM

COC(=O)[C@@H](NP(=O)(Oc1ccccc1)OC1C[C@H](CO)[C@@H](O)C1)C(C)C (mixture of isomers)
EC50 [4]: 250 µM | EC50 [1]: > 250 µM | CC50 (CCRF-CEM): > 250 µM | EC50 [2]: > 250 µM

C[C@H](NP(=O)(Oc1ccccc1)OC1C[C@H](CO)[C@@H](O)C1)C(=O)OC1CCCCC1 (mixture of isomers)
EC50 [4]: 250 µM | EC50 [1]: > 250 µM | CC50 (CCRF-CEM): > 250 µM | EC50 [2]: > 250 µM
